Test results taken from ChEMBL document CHEMBL2311271 (Eur J Med Chem, 2013).

What was measured:
KB = test: Cytotoxicity against human KB cells by MTT assay; format: functional, cell-based
Method in brief: (§1)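 Cells grown in RPMI-1640 with 10% fetal calf serum plus penicillin and streptomycin, 37 °C, 5% CO₂. Compounds in DMSO, final ≤2% (v/v), tested in 96-well cultures with MTT staining. IC₅₀ = concentration cutting optical density 50% versus untreated cells; three replicate wells per point; mean of three independent determinations.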

A-375 = test: Cytotoxicity against human A375 cells by MTT assay; format: functional, cell-based; method in brief: as §1
A549 = test: Cytotoxicity against human A549 cells by MTT assay; format: functional, cell-based; method in brief: as §1
OS-RC-2 = test: Cytotoxicity against human OS-RC2 cells by MTT assay; format: functional, cell-based; method in brief: as §1
U-251 = test: Cytotoxicity against human U251 cells by MTT assay; format: functional, cell-based; method in brief: as §1
HepG2 = test: Cytotoxicity against human HepG2 cells by MTT assay; format: functional, cell-based; method in brief: as §1
HT-29 = test: Cytotoxicity against human HT-29 cells by MTT assay; format: functional, cell-based; method in brief: as §1
Bel-7402 = test: Cytotoxicity against human Bel7402 cells by MTT assay; format: functional, cell-based; method in brief: as §1
SCaBER = test: Cytotoxicity against human SCaBER cells by MTT assay; format: functional, cell-based; method in brief: as §1
769-P = test: Cytotoxicity against human 769-P cells by MTT assay; format: functional, cell-based; method in brief: as §1
786-0 = test: Cytotoxicity against human 786-0 cells by MTT assay; format: functional, cell-based; method in brief: as §1
[1] = Cytotoxicity against human Blu-87 cells by MTT assay; format: functional, cell-based; method in brief: as §1
MCF7 = test: Cytotoxicity against human MCF7 cells by MTT assay; format: functional, cell-based; method in brief: as §1
HeLa = test: Cytotoxicity against human HeLa cells by MTT assay; format: functional, cell-based; method in brief: as §1
BGC-823 = test: Cytotoxicity against human BGC823 cells by MTT assay; format: functional, cell-based; method in brief: as §1
CWR22R = test: Cytotoxicity against human 22Rv1 cells by MTT assay; format: functional, cell-based; method in brief: as §1
Mus musculus = test: Neurotoxicity in ip dosed C57BL/6 mouse assessed as tremble, twitch, jumping and supination response; format: toxicity, organism-based; details: in vivo
Method in brief: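 C57BL/6 mice (9–12 weeks, 18–22 g), fasted overnight with water, dosed i.p. with 1.0–500 mg/kg in 0.5% CMC-Na; 10 per group (5 male, 5 female). Watched continuously 2 h for tremor, twitch, jumping, supination and other behavior, then intermittently to 24 h and occasionally to 14 days; killed day 14, with heart, liver and kidneys inspected.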

[2] = Antitumor activity against mouse Sarcoma 180 cells xenografted in mouse assessed as tumor inhibition at 1.2 mg/kg, ip qd for 7 days measured every 3 days for 21 days; format: functional; details: Sarcoma-180, ip, route intraperitoneal
[3] = tested on: Lewis lung carcinoma cell line; test: Antitumor activity against mouse LLC cells xenografted in mouse assessed as tumor inhibition at 1.2 mg/kg, ip qd for 7 days measured every 3 days for 21 days; format: functional; details: route intraperitoneal
[4] = Acute toxicity in ip dosed C57BL/6 mouse measured up to 14 days; format: organism-based; details: in vivo
Method in brief: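 Healthy C57BL/6 mice (9–12 weeks, 18–22 g), fasted overnight, 10 per group (5 male, 5 female). Single i.p. dose, 1.0 to 500 mg/kg in 0.5% CMC-Na. Watched continuously for 2 h, intermittently over 24 h, then occasionally to day 14 for behaviour, deaths and delayed effects. Heart, liver and kidneys inspected at necropsy. LD50 derived graphically.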

[5] = tested on: Lewis lung carcinoma cell line; test: Antitumor activity against mouse LLC cells xenografted in mouse assessed as tumor inhibition at 0.63 mg/kg, ip qd for 7 days measured every 3 days for 21 days; format: functional; details: route intraperitoneal
[6] = Antitumor activity against mouse Sarcoma 180 cells xenografted in mouse assessed as tumor inhibition at 0.63 mg/kg, ip qd for 7 days measured every 3 days for 21 days; format: functional; details: Sarcoma-180, ip, route intraperitoneal
[7] = tested on: Lewis lung carcinoma cell line; test: Antitumor activity against mouse LLC cells xenografted in mouse assessed as tumor inhibition at 40 mg/kg, ip qd for 7 days measured every 3 days for 21 days; format: functional; details: route intraperitoneal
[8] = Antitumor activity against mouse Sarcoma 180 cells xenografted in mouse assessed as tumor inhibition at 40 mg/kg, ip qd for 7 days measured every 3 days for 21 days; format: functional; details: Sarcoma-180, ip, route intraperitoneal
[9] = tested on: Lewis lung carcinoma cell line; test: Antitumor activity against mouse LLC cells xenografted in mouse assessed as tumor inhibition at 30 mg/kg, ip qd for 7 days measured every 3 days for 21 days; details: read-out: INH
[10] = Antitumor activity against mouse Sarcoma 180 cells xenografted in mouse assessed as tumor inhibition at 30 mg/kg, ip qd for 7 days measured every 3 days for 21 days; details: Sarcoma-180, ip, read-out: INH
[11] = tested on: Lewis lung carcinoma cell line; test: Antitumor activity against mouse LLC cells xenografted in mouse assessed as tumor inhibition at 7.5 mg/kg, ip qd for 7 days measured every 3 days for 21 days; format: functional; details: route intraperitoneal
Method in brief: (§2)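 Tumour cells passaged in mice for 7 days, then harvested. Viable cells (2 × 10⁶/mouse) injected s.c. into the armpit. Starting 24 h later, compound given i.p. once daily for 7 days, 10 female mice per group. Mice killed on day 21 after inoculation and tumours excised and weighed. Inhibition = (C − T)/C × 100, using mean tumour weights of treated (T) and negative control (C) groups.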

[12] = Antitumor activity against mouse Sarcoma 180 cells xenografted in mouse assessed as tumor inhibition at 7.5 mg/kg, ip qd for 7 days measured every 3 days for 21 days; format: functional; details: Sarcoma-180, ip, route intraperitoneal; method in brief: as §2

Structure (SMILES)	IC50 (KB) [µM]	IC50 (A-375) [µM]	IC50 (A549) [µM]	IC50 (OS-RC-2) [µM]	IC50 (U-251) [µM]	IC50 (HepG2) [µM]	IC50 (HT-29) [µM]	IC50 (Bel-7402) [µM]	IC50 (SCaBER) [µM]	IC50 (769-P) [µM]	IC50 (786-0) [µM]	IC50 [1] [µM]	IC50 (MCF7) [µM]	IC50 (HeLa) [µM]	IC50 (BGC-823) [µM]	IC50 (CWR22R) [µM]	Activity (Mus musculus)	LD50 at 336 h [4] [mg/kg]	other results
Cc1c2c(cc[n+]1Cc1ccccc1)c1ccc(OCC(C)C)cc1n2CC(C)C	< 1.5	3.9	4.3	8.3	4.5	5.7	4.2	4.3	12.8	< 1.5	3.4	5.2	2.9	2.1	5.4	2.6			
CCC(CC)Oc1ccc2c3cc[n+](Cc4ccccc4)c(C)c3n(CCCc3ccccc3)c2c1.[Br-]	< 1.5	< 1.5	2	2.5	2.1	3.1	2	0.81	4.4	< 1.5	< 1.5	2.1	1.8	1.5	2.5	< 1.5	Non-toxic	6.25	inhibition in vivo at 1.2 mg/kg [2]: 41.5%; inhibition in vivo at 1.2 mg/kg [3]: 28%
Cc1c2c(cc[n+]1Cc1ccccc1)c1ccc(OCCCc3ccccc3)cc1n2CCCc1ccccc1.[Br-]	< 1.5	< 1.5	3.3	3.1	0.74	3.8	2	2	7.7	2.9	2.2	1.5	6.6	3.1	2.5	2.3	Non-toxic	3.75	inhibition in vivo at 0.63 mg/kg [5]: 33.7%; inhibition in vivo at 0.63 mg/kg [6]: 46.1%
CCn1c2cc(OCC(C)C)ccc2c2ccnc(C)c21	20.3		30.3	32	44.6	20.8	16.9	21.9	16.4	27	24.3	14.2	13.2	23.3	29.8		Non-toxic	200	inhibition in vivo at 40 mg/kg [7]: 20.8%; inhibition in vivo at 40 mg/kg [8]: 27.8%
CCn1c2cc(OCCCc3ccccc3)ccc2c2ccnc(C)c21	22.6	19.7	22.6		28	11.4	11.8	13.5	6.5	22.6	13.2	16.7	> 100	30.2	11.9		Non-toxic	200	inhibition in vivo at 40 mg/kg [7]: 21.7%; inhibition in vivo at 40 mg/kg [8]: 26%
O=P1(N(CCCl)CCCl)NCCCO1 (stereo not drawn) [CYCLOPHOSPHAMIDE ANHYDROUS]																	Non-toxic		inhibition in vivo at 30 mg/kg [9]: 85.6%; inhibition in vivo at 30 mg/kg [10]: 88.7%
COc1ccc2c(c1)[nH]c1c(C)nccc12 [HARMINE]																	Toxic		inhibition in vivo at 7.5 mg/kg [11]: 33.7%; inhibition in vivo at 7.5 mg/kg [12]: 30.8%
